Reference: publication PMC6656940 (CPT: Pharmacometrics & Systems Pharmacology, 2019)
Like-named read-outs stand apart in the source and are kept apart here. Blank lines part the entries; values can stand above or below the compound they belong to.

Legend:
[1] = tested on: CYP3A4; assay: Clearance of ACP-5862 in human liver microsomes; assay type: in vitro ADME; conditions: assigned to CYP3A4
[2] = Blood-to-plasma partition ratio; assay type: in vitro ADME
[3] = target: CYP2C9 (Homo sapiens, UniProt P11712); assay: In vitro competitive inhibition of CYP2C9; assay type: in vitro ADME
[4] = tested on: BTK; conditions: cited from earlier work
[5] = Physicochemical properties; conditions: Experimental data
[6] = cited from earlier work
[7] = target: CYP2C19 (Homo sapiens, UniProt P33261); assay: In vitro competitive inhibition of CYP2C19; assay type: in vitro ADME; conditions: read-out: CYP2C19 Ki; reversible inhibition
[8] = target: T1, CYP2C8 (Homo sapiens, UniProt P10632); assay: In vitro competitive and time-dependent inhibition of CYP2C8; assay type: in vitro ADME
T1 sequence (P10632 1-490): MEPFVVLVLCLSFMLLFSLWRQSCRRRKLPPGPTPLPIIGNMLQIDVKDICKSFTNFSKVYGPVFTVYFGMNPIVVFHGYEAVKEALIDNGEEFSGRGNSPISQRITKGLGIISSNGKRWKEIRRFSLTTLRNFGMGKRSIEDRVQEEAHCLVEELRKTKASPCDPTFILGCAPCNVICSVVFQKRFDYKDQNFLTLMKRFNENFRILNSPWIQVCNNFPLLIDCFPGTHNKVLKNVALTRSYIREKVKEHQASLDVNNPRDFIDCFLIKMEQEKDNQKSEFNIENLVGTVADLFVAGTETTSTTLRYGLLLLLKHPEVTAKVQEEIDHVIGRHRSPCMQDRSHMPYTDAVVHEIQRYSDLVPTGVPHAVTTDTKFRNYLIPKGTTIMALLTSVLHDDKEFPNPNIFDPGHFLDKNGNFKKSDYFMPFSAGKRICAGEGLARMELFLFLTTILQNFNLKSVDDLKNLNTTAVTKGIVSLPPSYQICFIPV

[9] = Unbound fraction in plasma; assay type: in vitro ADME
[10] = cited from earlier work; remark: listed apart in the source
[11] = tested on: human hepatocytes; assay: Metabolite profiling of 14C-acalabrutinib in human hepatocytes; assay type: in vitro ADME; conditions: 20 μM 14C-acalabrutinib
Method in brief: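 14C-labelled test compound at 20 μM was incubated with human hepatocytes from two male donors for qualitative metabolite profiling. Metabolism was apportioned between glutathione and CYP-mediated pathways, and the CYP3A share of CYP metabolite formation was estimated.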

[12] = target: T2, P-gp (Homo sapiens, UniProt P08183); assay: In vitro P-gp inhibition; assay type: in vitro ADME
[13] = PBPK model input parameters predicted, optimized or estimated in Simcyp; set-up: species or system human
[14] = tested on: CYP3A4; assay type: in vitro ADME; conditions: any concentration evaluated
[15] = target: CYP3A4 (Homo sapiens, UniProt P08684); assay: biochemical; assay type: in vitro ADME
[16] = tested on: patients with relapsed/refractory mantle cell lymphoma; conditions: median follow-up 15.2 months; cited from earlier work
[17] = tested on: CYP1A2; assay: In vitro CYP induction, CYP1A2 marker substrate; assay type: in vitro ADME; conditions: any concentration evaluated
[18] = tested on: CYP2B6; assay: In vitro CYP induction, CYP2B6 marker substrate; assay type: in vitro ADME; conditions: any concentration evaluated
[19] = tested on: patients with relapsed CLL; conditions: median follow-up 14.3 months; cited from earlier work
[20] = target: T2, P-gp; assay: Efflux in MDCKII-MDR1 cells; assay type: in vitro ADME; conditions: dog, MDCK-MDR1
[21] = Clinical pharmacokinetics of acalabrutinib and ACP-5862; assay type: in vivo, human; conditions: ACE-HV-001, oral
Method in brief: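 Healthy subjects in a phase I dose-escalation study (ACE-HV-001) received single oral acalabrutinib doses of 25, 50, 75 or 100 mg (cohorts 3–6). In vivo total clearance was taken from this study's plasma concentration–time data.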

[22] = clinical DDI study with rifampicin; cited from earlier work
[23] = with strong CYP3A inhibitor clarithromycin; cited from earlier work

CYP3A4 (Homo sapiens, UniProt P08684), sequence (P08684 whole entry): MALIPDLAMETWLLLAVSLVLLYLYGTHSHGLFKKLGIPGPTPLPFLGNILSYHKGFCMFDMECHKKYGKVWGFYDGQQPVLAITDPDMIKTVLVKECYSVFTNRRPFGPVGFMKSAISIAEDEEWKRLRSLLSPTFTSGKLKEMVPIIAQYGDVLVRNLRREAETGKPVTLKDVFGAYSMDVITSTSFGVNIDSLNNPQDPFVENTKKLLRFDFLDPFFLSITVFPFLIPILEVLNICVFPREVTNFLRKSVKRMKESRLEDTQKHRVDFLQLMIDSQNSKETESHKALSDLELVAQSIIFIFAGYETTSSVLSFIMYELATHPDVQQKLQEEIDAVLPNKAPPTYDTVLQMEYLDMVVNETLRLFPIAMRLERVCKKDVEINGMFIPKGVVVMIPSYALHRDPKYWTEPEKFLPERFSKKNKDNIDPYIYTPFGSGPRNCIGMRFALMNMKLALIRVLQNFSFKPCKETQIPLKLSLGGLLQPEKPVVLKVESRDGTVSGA
T2 sequence (P08183 whole entry): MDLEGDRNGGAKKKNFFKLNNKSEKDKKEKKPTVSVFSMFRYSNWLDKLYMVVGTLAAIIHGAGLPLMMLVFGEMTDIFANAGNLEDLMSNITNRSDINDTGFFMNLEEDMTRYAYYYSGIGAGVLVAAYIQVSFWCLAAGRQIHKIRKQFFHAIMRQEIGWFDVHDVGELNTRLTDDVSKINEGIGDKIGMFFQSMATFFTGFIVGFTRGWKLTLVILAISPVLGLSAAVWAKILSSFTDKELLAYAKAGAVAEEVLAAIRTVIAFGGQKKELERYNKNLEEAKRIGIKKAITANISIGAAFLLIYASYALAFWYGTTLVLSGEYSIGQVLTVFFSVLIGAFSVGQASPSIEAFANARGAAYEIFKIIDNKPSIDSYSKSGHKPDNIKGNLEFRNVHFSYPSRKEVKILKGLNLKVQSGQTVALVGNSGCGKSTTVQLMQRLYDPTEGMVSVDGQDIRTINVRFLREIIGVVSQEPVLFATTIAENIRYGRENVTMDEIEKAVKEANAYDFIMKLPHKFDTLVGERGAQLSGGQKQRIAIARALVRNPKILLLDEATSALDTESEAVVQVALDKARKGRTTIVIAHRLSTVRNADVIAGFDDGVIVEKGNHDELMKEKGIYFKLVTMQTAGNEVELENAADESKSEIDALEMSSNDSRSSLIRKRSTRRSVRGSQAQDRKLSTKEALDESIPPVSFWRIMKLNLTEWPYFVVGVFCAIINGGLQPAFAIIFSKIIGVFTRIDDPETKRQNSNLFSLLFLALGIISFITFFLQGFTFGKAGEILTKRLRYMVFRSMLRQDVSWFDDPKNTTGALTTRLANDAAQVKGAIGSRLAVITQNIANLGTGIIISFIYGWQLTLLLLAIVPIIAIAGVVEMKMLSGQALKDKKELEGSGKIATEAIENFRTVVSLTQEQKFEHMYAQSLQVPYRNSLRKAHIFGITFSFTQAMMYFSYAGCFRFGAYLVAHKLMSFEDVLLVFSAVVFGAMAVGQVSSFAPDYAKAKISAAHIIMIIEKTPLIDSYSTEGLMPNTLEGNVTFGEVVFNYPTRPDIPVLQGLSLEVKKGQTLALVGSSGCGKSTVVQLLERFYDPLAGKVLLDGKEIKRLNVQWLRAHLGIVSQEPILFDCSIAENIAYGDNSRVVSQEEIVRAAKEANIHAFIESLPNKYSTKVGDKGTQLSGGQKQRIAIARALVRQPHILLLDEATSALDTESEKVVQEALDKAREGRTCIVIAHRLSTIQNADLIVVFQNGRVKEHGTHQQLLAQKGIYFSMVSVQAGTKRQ
CYP2C9, sequence (P11712 whole entry): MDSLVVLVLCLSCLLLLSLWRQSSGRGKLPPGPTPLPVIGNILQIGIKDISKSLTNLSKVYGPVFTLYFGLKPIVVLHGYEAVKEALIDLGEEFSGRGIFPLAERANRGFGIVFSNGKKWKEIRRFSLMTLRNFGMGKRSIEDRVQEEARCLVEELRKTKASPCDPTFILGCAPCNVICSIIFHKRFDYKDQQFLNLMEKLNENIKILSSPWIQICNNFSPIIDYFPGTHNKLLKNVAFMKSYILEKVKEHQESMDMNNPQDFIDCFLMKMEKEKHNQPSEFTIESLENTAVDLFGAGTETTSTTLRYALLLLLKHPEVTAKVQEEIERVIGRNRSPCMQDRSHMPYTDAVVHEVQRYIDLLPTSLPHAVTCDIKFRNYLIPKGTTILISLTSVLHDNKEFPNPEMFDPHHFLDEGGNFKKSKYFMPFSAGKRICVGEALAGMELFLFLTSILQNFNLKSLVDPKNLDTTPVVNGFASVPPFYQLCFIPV
CYP2C19, sequence (P33261 whole entry): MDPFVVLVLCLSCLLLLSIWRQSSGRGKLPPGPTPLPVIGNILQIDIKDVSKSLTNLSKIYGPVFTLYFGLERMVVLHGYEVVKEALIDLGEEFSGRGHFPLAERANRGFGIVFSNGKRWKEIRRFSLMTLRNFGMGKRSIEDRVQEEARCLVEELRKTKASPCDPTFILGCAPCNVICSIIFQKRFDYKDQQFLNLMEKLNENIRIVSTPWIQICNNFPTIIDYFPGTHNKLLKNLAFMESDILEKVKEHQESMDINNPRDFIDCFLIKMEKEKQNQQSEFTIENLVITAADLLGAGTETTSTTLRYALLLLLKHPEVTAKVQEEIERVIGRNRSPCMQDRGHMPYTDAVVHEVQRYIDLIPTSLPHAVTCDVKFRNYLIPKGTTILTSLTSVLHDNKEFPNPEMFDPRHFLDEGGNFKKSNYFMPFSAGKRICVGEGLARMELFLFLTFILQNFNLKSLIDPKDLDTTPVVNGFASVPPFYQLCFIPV

- Clint in vitro HLM, CYP3A4 [1]: 23.6 µL/min/mg
- B/P ratio (blood-to-plasma ratio) ([2]; Experimental data): 0.65
- Ki ([3]; read-out: CYP2C9 Ki, reversible inhibition): 3.35 µM
- Compound type [5]: Diprotic base
- logP [5]: 2.72
- pKa (first value) [5]: 3.41
- pKa (second value) [5]: 4.49
- Ki [7]: 8.5 µM
- Ki ([8]; read-out: CYP2C8 KI, time-dependent inhibition): 4 µM
- CYP2C8 kinact ([8]; time-dependent inhibition): 0.72 h⁻¹
- fu,plasma (unbound fraction in plasma) ([9]; Experimental data): 0.013
SMILES: CC#CC(=O)NCCCC(=O)c1nc(-c2ccc(C(=O)Nc3ccccn3)cc2)c2c(N)nccn12 [ACP‐5862]
- potency for BTK inactivation relative to parent acalabrutinib [4]: ~ 50%
- CLR (renal clearance) ([6]; ACP-5862, reported in ACE-HV-009): 0.3 L/h
- half-life ([6]; ACP-5862 after single oral dose of 100 mg acalabrutinib): 6.9 h
- ACP-5862-related metabolites, share of total dose ([10]; human mass balance study): 10%

- share of CYP3A in the formation of CYP metabolites [11]: ~ 90%
- relative contribution of CYP-mediated metabolic pathway ([11]; two male donors): 79%
- relative contribution of glutathione metabolic pathway ([11]; two male donors): 21%
- P-gp inhibition [12]: not a P‐gp inhibitor
- blood plasma ratio ([2]; blood): 0.787
- Ki [3]: 11.3 µM
- CYP3A4 CLint ([13]; Retrograde model, total CYP3A4 clearance): 9.63 µL/min/pmol
- microsomal CLint ([13]; human, liver microsomes): 290 µL/min/mg
- CYP3A4 CLint ([13]; the rest to other metabolites): 8.14 µL/min/pmol
- induction of metabolism of CYP3A4 marker substrate [14]: did not cause significant induction
- Ki ([15]; CYP3A4 Ki, reversible inhibition): 23.9 µM
- kinact ([15]; human): 0.000308 s⁻¹
- induction of metabolism of CYP1A2 marker substrate [17]: did not cause significant induction
- Compound type [5]: Diprotic base
- pKa ([5]; pKa (first value)): 3.54
- induction of metabolism of CYP2B6 marker substrate [18]: did not cause significant induction
- efflux ratio at 1 μM [20]: 42
- Ki [8]: 20.6 µM
- fraction unbound ([9]; plasma): 0.026
- in vivo total clearance [21]: 169 L/h
SMILES: CC#CC(=O)N1CCC[C@H]1c1nc(-c2ccc(C(=O)Nc3ccccn3)cc2)c2c(N)nccn12 [Acalabrutinib]
- investigator-assessed overall response rate [16]: 81%
- overall response rate [19]: 95%
- CLR (renal clearance) ([6]; clinical study ACE-HV-009): 1.33 L/h
- absolute oral bioavailability ([6]; healthy subjects): 25%
- oral half-life ([6]; healthy subjects): about 1.57 hours
- accumulation after multiple doses ([6]; patients): no accumulation
- unchanged acalabrutinib, share of excreted dose ([10]; human mass-balance study): 1.2%
- acalabrutinib AUC with rifampicin, reduced to % of control [22]: ~ 20%

SMILES: CCN1CCN(Cc2ccc(Nc3ncc(F)c(-c4cc(F)c5nc(C)n(C(C)C)c5c4)n3)nc2)CC1 [abemaciclib]
- increase in exposure [23]: 3.4 fold
